Data set [1] deals with MDA-MB-231. Kind of data set: Cytotoxicity against human MDA-MB-231 cells assessed as reduction in cell viability by cell titer 96 aqueous one solution based assay. In kind it is functional. The essentials:
(§1)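 MDA-MB-231 and MCF-7 breast cancer cells were treated with increasing concentrations of compound. Viability was read by MTS assay, and IC50 values were derived from the concentration–response data.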

Data set [2] relates to MCF7. Kind of data set: Cytotoxicity against human MCF7 cells assessed as reduction in cell viability by cell titer 96 aqueous one solution based assay. In kind it is functional. The essentials:
as §1

Data set [3] concerns MDA-MB-231. The data set is described as follows: Cytotoxicity against human MDA-MB-231 cells assessed as reduction in cell viability up to 10 uM after 24 to 72 hrs by cell titer 96 aqueous one solution based assay. In kind it is functional. The essentials:
(§2)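 Triple-negative breast cancer cells were incubated with compound for 24, 48 or 72 h. Viability was then measured by MTS assay across a concentration series.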

Data set [4] has as its system MDA-MB-231. The data set is described as follows: Cytotoxicity against human MDA-MB-231 cells assessed as reduction in cell viability up to 10 uM in serum-free medium by cell titer 96 aqueous one solution based assay. In kind it is functional. The method, boiled down:
(§3)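 Viability was measured by MTS after treating triple-negative breast cancer cells in serum-free medium, either alone or with BSA added to the serum-free medium, across a concentration series.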

Data set [5] deals with MDA-MB-231. Kind of data set: Cytotoxicity against human MDA-MB-231 cells assessed as reduction in cell viability up to 10 uM in presence of bovine serum albumin by cell titer 96 aqueous one solution based assay. In kind it is functional. The method, boiled down: as §3
Data set [6] relates to MDA-MB-231. Kind of data set: Induction of apoptosis in human MDA-MB-231 cells assessed as increase in caspase 3/7 activity by Caspase-Glo 3/7 luciferase-based assay. In kind it is functional, cell-based. The method, boiled down:
(§4)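 Cells were treated with a range of compound concentrations. Apoptosis was read as caspase-3/7 activity using a luciferase-based luminescent assay.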

The test system of data set [7] is MDA-MB-231. Kind of data set: Induction of apoptosis in human MDA-MB-231 cells assessed as increase in cleaved PARP level up to 10 uM by Western blot analysis. In kind it is functional, cell-based. The essentials: (§5)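 Cells were treated with a range of compound concentrations. Apoptosis was assessed by Western blot detection of cleaved poly-ADP ribose polymerase (PARP).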

Data set [8] relates to MDA-MB-157. Kind of data set: Cytotoxicity against human MDA-MB-157 cells assessed as reduction in cell viability up to 10 uM after 24 to 72 hrs by cell titer 96 aqueous one solution based assay. In kind it is functional. The method, boiled down:
as §2

Data set [9] has as its system MDA-MB-157. The data set is described as follows: Cytotoxicity against human MDA-MB-157 cells assessed as reduction in cell viability up to 10 uM in serum-free medium by cell titer 96 aqueous one solution based assay. In kind it is functional. The method, boiled down:
as §3

Data set [10] concerns MDA-MB-157. Kind of data set: Cytotoxicity against human MDA-MB-157 cells assessed as reduction in cell viability up to 10 uM in presence of bovine serum albumin by cell titer 96 aqueous one solution based assay. In kind it is functional. The method, boiled down: as §3
For data set [11], the system named is MDA-MB-157. The data set is described as follows: Induction of apoptosis in human MDA-MB-157 cells assessed as increase in caspase 3/7 activity up to 10 uM by Caspase-Glo 3/7 luciferase-based assay. In kind it is functional, cell-based. The method, boiled down: as §4
The subject of data set [12] is MDA-MB-157. Kind of data set: Induction of apoptosis in human MDA-MB-157 cells assessed as increase in cleaved PARP level up to 10 uM by Western blot analysis. In kind it is functional, cell-based. The method, boiled down: as §5
On the technique in general: In western blotting, separated proteins are transferred to a membrane and probed.

The target in data set [13] is T1, AMP-activated protein kinase, AMPK (Homo sapiens) (UniProt P54646+O43741+P54619+Q9UGJ0+Q9Y478+Q13131+Q9UGI9). The data set is described as follows: Increase in AMPK phosphorylation at T172 in human MDA-MB-231 cells at 20 uM after 12 hrs by RPPA analysis. In kind it is cell-based.
Data set [14] deals with T1, AMP-activated protein kinase, AMPK (Homo sapiens). The data set is described as follows: Increase in AMPK phosphorylation at T172 in human MCF7 cells at 20 uM after 12 hrs by RPPA analysis. In kind it is cell-based.
For data set [15], the target named is T2, Acetyl-CoA carboxylase (Homo sapiens) (UniProt Q13085+O00763). The data set is described as follows: Increase in ACC phosphorylation at Ser79 in human MDA-MB-231 cells at 20 uM after 12 hrs by RPPA analysis. In kind it is cell-based.
In data set [16] the target is T2, Acetyl-CoA carboxylase (Homo sapiens). Kind of data set: Increase in ACC phosphorylation at Ser79 in human MCF7 cells at 20 uM after 12 hrs by RPPA analysis. In kind it is cell-based.
Data set [17] deals with MDA-MB-231. Kind of data set: Inhibition of mTORC1 signaling in human MDA-MB-231 cells assessed as reduction in p70S6K phosphorylation at Thr389 at 20 uM after 12 hrs by RPPA analysis. In kind it is cell-based.
In data set [18] the test system is MDA-MB-231. The data set is described as follows: Inhibition of mTORC1 signaling in human MDA-MB-231 cells assessed as reduction in S6 phosphorylation at Ser235 at 20 uM after 12 hrs by RPPA analysis. In kind it is cell-based.
The test system of data set [19] is MDA-MB-231. Kind of data set: Inhibition of mTORC1 signaling in human MDA-MB-231 cells assessed as reduction in S6 phosphorylation at Ser236 at 20 uM after 12 hrs by RPPA analysis. In kind it is cell-based.
The subject of data set [20] is MDA-MB-231. Kind of data set: Inhibition of mTORC1 signaling in human MDA-MB-231 cells assessed as reduction in S6 phosphorylation at Ser240 at 20 uM after 12 hrs by RPPA analysis. In kind it is cell-based.
For data set [21], the system named is MDA-MB-231. The data set is described as follows: Inhibition of mTORC1 signaling in human MDA-MB-231 cells assessed as reduction in S6 phosphorylation at Ser244 at 20 uM after 12 hrs by RPPA analysis. In kind it is cell-based.
Data set [22] relates to MDA-MB-231. The data set is described as follows: Effect on total p70S6K level in human MDA-MB-231 cells at 20 uM after 12 hrs by RPPA analysis. In kind it is cell-based. The following applies: mda-mb-231, 12 h.
Data set [23] relates to MDA-MB-231. Kind of data set: Effect on total S6 level in human MDA-MB-231 cells at 20 uM after 12 hrs by RPPA analysis. The following applies: mda-mb-231, 12 h. In kind it is cell-based.
Data set [24] deals with MDA-MB-231. The data set is described as follows: Inhibition of mTORC1 signaling in human MDA-MB-231 cells assessed as reduction in […] at 10 uM by Western blot analysis. In kind it is cell-based.
Data set [25] concerns MDA-MB-157. The data set is described as follows: Inhibition of mTORC1 signaling in human MDA-MB-157 cells assessed as reduction in […] at 10 uM by Western blot analysis. In kind it is cell-based.
The test system of data set [26] is MDA-MB-231. Kind of data set: Inhibition of PI3K/AKT in human MDA-MB-231 cells assessed as reduction in mTOR phosphorylation at Ser2448 at 20 uM after 12 hrs by RPPA analysis. In kind it is cell-based.
Data set [27] has as its system MCF7. Kind of data set: Inhibition of PI3K/AKT in human MCF7 cells assessed as reduction in mTOR phosphorylation at Ser2448 at 20 uM after 12 hrs by RPPA analysis. In kind it is cell-based.
The test system of data set [28] is MDA-MB-231. The data set is described as follows: Inhibition of PI3K/AKT in human MDA-MB-231 cells assessed as reduction in mTOR phosphorylation at Ser2448 up to 10 uM by Western blot analysis. In kind it is cell-based.
For data set [29], the system named is MDA-MB-157. Kind of data set: Inhibition of PI3K/AKT in human MDA-MB-157 cells assessed as reduction in mTOR phosphorylation at Ser2448 up to 10 uM by Western blot analysis. In kind it is cell-based.

The source made the active and inactive calls. The rule behind the calls is not given here.

In general, IC50 refers to the concentration that gives 50% inhibition. In the case of `N#CCCCCCCOc1ccc2[nH]cc(CCN)c2c1`, the concentration for half-maximal inhibition (IC50) in the data set with MDA-MB-231 [1] and in the data set with MCF7 [2] was above 50 µM each time.
Consider `CCCCOc1ccc2[nH]cc(CCN)c2c1`, for which the IC50 is 48 µM in the data set on MDA-MB-231 [1] and 45 µM with MCF7 [2].
`CCCCCCCCCCCCCCCCOc1ccc2[nH]cc(CCN)c2c1`: the IC50 in the data set on MDA-MB-231 [1] is 7.5 µM; with MCF7 [2], 13 µM.
In the case of `CCCCC(CC)COc1ccc2[nH]cc(CCN)c2c1` (stereo not given), the IC50 in the data set on MDA-MB-231 [1] was found to be 8.2 µM; with MCF7 [2], 15 µM.
The corresponding values for `CCCCCCCCCCCCCCOc1ccc2[nH]cc(CCN)c2c1` are 4.8 µM and 8.4 µM.
Regarding `CCCCCCCCCCCCOc1cccc2c(CCN)c[nH]c12`, the IC50 was found to be 4.6 µM with MDA-MB-231 [1] and 8.6 µM with MCF7 [2].
`CCCCCCCCCOc1cccc2[nH]cc(CCN)c12.Cl`: the IC50 with MDA-MB-231 [1] is 4.2 µM; in the data set on MCF7 [2] it was 4.9 µM. Also, the result in the data set on MDA-MB-231 [3], in the data set with MDA-MB-231 [4], in the data set with MDA-MB-231 [7], in the data set on MDA-MB-157 [8], in the data set on MDA-MB-157 [9] and with MDA-MB-157 [10] was Active. The result (in the data set on MDA-MB-157 [11]; in the data set on MDA-MB-157 [12]; in [13]; in [14]; in data set [15]; in [16]) was Active. In addition, in the data set on MDA-MB-231 [5], the outcome was inactive. Further, the Activity entry with MDA-MB-231 [6] is “Dose-dependent effect”; in the data set with MDA-MB-231 [22], “Non-Toxic”; in the data set with MDA-MB-231 [23], “Non-Toxic”. Moreover, the inhibition entry in the data set on MDA-MB-231 [17], in the data set on MDA-MB-231 [18], with MDA-MB-231 [19], in the data set on MDA-MB-231 [20], with MDA-MB-231 [21] and with MDA-MB-231 [24] was “Active” each time. For the same molecule, the inhibition entry with MDA-MB-157 [25] was “Active”. The inhibition entry in the data set with MDA-MB-231 [26], in the data set on MCF7 [27], in the data set on MDA-MB-231 [28] and with MDA-MB-157 [29] was “inactive” each time.
Consider `CCCCCCCCCOc1ccc2[nH]cc(CCN)c2c1`, for which the half-maximal inhibitory concentration (IC50) in the data set with MDA-MB-231 [1] worked out at 4.7 µM; in the data set on MCF7 [2] it was 8.8 µM.
With `CCCCCCCCCCOc1ccc2[nH]cc(CCN)c2c1`, the figures for the concentration for half-maximal inhibition (IC50) with MDA-MB-231 [1] and in the data set on MCF7 [2] were 4.4 µM and 9 µM, respectively.
